Assay outcomes deposited in PubChem by Johns Hopkins Ion Channel Center.
In the library only some 3.7% were active in any assay of this set; here they are far more common.
KCNQ1 pot – potentiators or activators of human KCNQ1 potassium channel; P51787; CHO-K1 KCNQ1, thallium flux FluxOR fluorescence; active compounds read high; B-score at 10 µM; 310,000 compounds, 0.35% hits;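 active = fluorescence ratio B-score, a plate-corrected score, at least three library SD, with initial intensity B-score within 5 SD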
Target sequence (P51787 whole entry, looked up): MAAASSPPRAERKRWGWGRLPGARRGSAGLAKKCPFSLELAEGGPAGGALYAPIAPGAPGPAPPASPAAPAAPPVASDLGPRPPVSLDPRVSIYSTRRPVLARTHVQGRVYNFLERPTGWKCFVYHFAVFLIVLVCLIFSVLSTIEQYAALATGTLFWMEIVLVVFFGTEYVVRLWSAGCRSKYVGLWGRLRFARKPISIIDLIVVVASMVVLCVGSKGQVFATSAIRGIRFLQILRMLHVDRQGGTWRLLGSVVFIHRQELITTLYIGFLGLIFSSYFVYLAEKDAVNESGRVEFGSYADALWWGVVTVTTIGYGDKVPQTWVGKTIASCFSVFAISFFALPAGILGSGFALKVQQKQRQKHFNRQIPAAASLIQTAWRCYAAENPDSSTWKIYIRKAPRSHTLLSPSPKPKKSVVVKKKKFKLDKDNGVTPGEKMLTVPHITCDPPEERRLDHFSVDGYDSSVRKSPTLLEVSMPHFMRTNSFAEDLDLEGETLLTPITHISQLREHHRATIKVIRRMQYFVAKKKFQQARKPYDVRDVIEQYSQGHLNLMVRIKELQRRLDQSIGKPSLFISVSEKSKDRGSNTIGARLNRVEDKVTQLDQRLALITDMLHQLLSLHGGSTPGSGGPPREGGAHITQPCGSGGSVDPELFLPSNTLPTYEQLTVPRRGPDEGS
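Doses: Single concentration per compound, DMSO matched to controls | Test system: KCNQ1-transfected CHO-K1 cells | Timing: 90 min dye loading and 20 min compound exposure, both at room temperature | Measured by: Kinetic FluxOR thallium fluorescence, 10-s 1-Hz baseline, 110-s post-stimulus read | Medium: Assay buffer with matched DMSO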
KCNK3 inh – human KCNK3 channel inhibition, primary screen; O14649; CHO-KCNK3 thallium flux, FluxOR fluorescence; active compounds read low; B-score at 10 µM; 340,000 compounds, 0.84% hits; AID 602410;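 active = B-score under library mean minus 4 SD, starting fluorescence ratio at most library mean plus 5 SD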;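 note: more negative B-score means stronger inhibition of thallium flux through KCNK3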
Kir21 inh – blocks the mouse Kir2.1 inward-rectifier potassium channel. AID 1672. HEK293-Kir2.1, FluxOR thallium flux fluorescence; active compounds read low. B-score at 10 µM. P35561. 310,000 compounds, 0.85% hits;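 active = fluorescence ratio B-score at or below minus 3 SD of library scores, with starting-brightness B-score within 2 SD, cut at about -4.2 in these data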;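 note: channel flux triggered by added potassium and thallium sulfate stimulus; B-score of peak minus minimum fluorescence over baseline after thallium stimulus; more negative B-score means stronger Kir2.1 block with less thallium influx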
KCNK9 inh – human KCNK9 channel inhibition; HEK293 KCNK9, FluxOR thallium flux fluorescence; active compounds read low; Q9NPC2; B-score at 10 µM; 310,000 compounds, 1.2% hits; AID 488922;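 active = ratio B-score over 3 SD below the library mean, with starting fluorescence within 5 SD of its mean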;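 note: negative B-score means less thallium flux so channel inhibition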
hERG protect – shields human hERG channel from block by proarrhythmic agents | CHO-hERG, FluxOR thallium flux, dofetilide IC70 present | activation (rescue from dofetilide block), less the hit threshold, % at 10 µM | 310,000 compounds, 0.51% hits | AID 1511;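 active = activation above the mean of controls blocked by dofetilide plus 5 SD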;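 note: thallium influx through hERG after potassium depolarization seen as dye fluorescence rise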
KCNQ1 block – inhibitors of human KCNQ1 potassium channel; B-score at 10 µM; CHO-K1 KCNQ1, FluxOR thallium flux fluorescence; active compounds read high; AID 2642; 310,000 compounds, 1.3% hits;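 active = compounds whose thallium flux B-score, printed positive for inhibition, exceeds three library SD while starting fluorescence stays within three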;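 note: channel opened by potassium depolarization with thallium stimulus after 20 min compound exposure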
KCNK9 block conf – human KCNK9 inhibitor confirmation; shares compounds with KCNK9 inh; HEK293 KCNK9 cells, FluxOR thallium flux fluorescence; inhibition, % at 10 µM; 4,900 compounds, 43% hits; AID 492992;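 active = thallium signal inhibited by more than 5 SD of the compound-free buffer control wells, on both duplicate plates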;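 note: 0% = assay buffer control wells without compound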
Kir2-1 spec – selectivity of KCNK9 modulators against mouse Kir2.1. shares compounds with KCNK9 inh. Kir2.1 cells, FluxOR thallium flux fluorescence. inhibition, % at 10 µM. 4,900 compounds, 4% hits. AID 492993;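 active = thallium signal drop more than 5 SD beyond the mean of the no-compound control wells, seen in both duplicate plates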;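 note: signal is fluorescence rise after thallium addition divided by baseline fluorescence; plate controls were assay buffer only for no effect and full block by chlorpromazine control for full effect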
HEK293 Tl ctr – second check of KCNK9 modulator effects in non-induced HEK293 cells; shares compounds with KCNK9 inh; FluxOR thallium flux; inhibition, % at 10 µM; 4,900 compounds, 40% hits; AID 492997;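 active = thallium signal drop beyond 5 SD of the untreated control mean, on both duplicate plates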;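 note: plate controls were buffer only IC0 wells for no effect and SID17386958 at its maximal inhibitory level for full effect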
Starred values were filed as active, the others as inactive; i = inactive; . = no result shown.

SMILES	KCNQ1 pot	KCNK3 inh	Kir21 inh	KCNK9 inh	hERG protect	KCNQ1 block	KCNK9 block conf	Kir2-1 spec	HEK293 Tl ctr
CCN(C[C@H]1N[C@@](C)(C(=O)OC)[C@H]2C(=O)N(C)C(=O)[C@@H]12)C(=O)Nc1ccccc1	.	i	.	.	.	.	.	.	.
CCOc1ccc(OCC(O)CN2CCc3ccccc3C2)cc1 (configuration not stated)	i	i	-1.6	i	-3	i	.	.	.
Oc1ccc(N=Nc2ccc3c(c2)OCCO3)c2cccnc12	55*	i	-1.1	i	-10	i	i	i	i
COc1ccc(Br)cc1/C(C)=N/NC1=NCCN1	i	i	-1.5	i	-3	i	.	.	.
OCC1(Cc2ccccc2C(F)(F)F)CCN(Cc2ccccc2)CC1	i	i	-0.25	i	-17	i	i	i	i
COc1cc(OC)c(-c2sc(Nc3ccccc3)n[n+]2-c2ccc(F)cc2)cc1OC	i	i	1.1	i	-2	i	.	.	.
CS(=O)(=O)c1ccc(SCC(=O)NC2CCS(=O)(=O)C2)c([N+](=O)[O-])c1 (configuration not stated)	i	i	1.5	i	-3	i	.	.	.
NC(=O)CC(NC(=O)c1ccc(Br)cc1)c1ccc(N2CCCCCCC2)c([N+](=O)[O-])c1 (configuration not stated)	i	i	1.2	-10*	-10	i	30%*	i	42%*
COc1cnc(SCc2ccc(Cl)cc2Cl)nc1Cl	i	i	1.4	i	-6	i	i	i	30%*
COc1ccc(OC)c(Nc2nc(-c3sc(NC(=O)C(C)(C)C)nc3C)cs2)c1	i	i	1.6	-13*	-15	i	46%*	i	i
Cc1cc2ccccn2c1C(=O)c1nc(NCc2ccccc2)ncc1Cl	i	i	0.04	i	-7	i	i	i	26%*
O=C(NCCCN1CCN(c2ccc(F)cc2)CC1)NC12CC3CC(CC(C3)C1)C2	i	i	-1.8	i	-16	i	.	.	.
COc1ccccc1/C=C/C=N/n1c(-c2ccccc2)n[nH]c1=S	i	i	-0.02	i	-4	i	.	.	.
O=[N+]([O-])c1cc(/C=N/OCc2c(Cl)cccc2Cl)ccc1N1CCOCC1	i	i	-0.02	i	-14	i	i	i	i
O=C(CSC1=Nc2ccccc2C2CC=NN12)Nc1ccc2c(c1)OCO2 (configuration not stated)	.	i	.	.	.	.	.	.	.
O=c1c2ccccc2[nH]c(=S)n1CCCN1CCC(Cc2ccccc2)CC1	i	i	-1.2	i	-12	i	i	i	i
O=S1(=O)CCOC[C@H](c2ccccc2)N1Cc1cccc(Cl)c1	i	i	-2.9	i	-11	i	.	.	.
NC(=O)c1ccc(OCC(F)(F)F)nc1	i	i	0.09	i	-7	i	.	.	.
COc1ccc(C(=O)NCC(=O)NCc2ccncc2)cc1	.	i	.	.	.	.	.	.	.
Cc1ccc2nc(N3CCN(C(=O)c4ccco4)CC3)c3nncn3c2c1	i	i	3.6	i	-9	i	.	.	.
COc1ccccc1CC(=O)c1ccc(OCc2ccccc2)cc1	i	i	-0.76	i	-15	i	i	i	i
CCOC(=O)c1cccc(COC(=O)c2cccc(-c3nnc(-c4ccccc4)o3)c2)c1	i	i	-0.08	-19*	-17	i	68%*	i	24%*
CCCN1CCN(c2nc(-c3cccs3)nc3ccccc23)CC1	i	i	-0.34	i	-6	i	.	.	.
Cc1ccc(CCNS(=O)(=O)c2ccc(C)cc2)cc1	i	i	0.03	i	-8	i	.	.	.
O=c1c(CN2CCN(c3cccc(Cl)c3)CC2)coc2c(Cl)cc(Cl)cc12	i	i	-0.96	i	-11	i	i	i	i
SMILES	KCNQ1 pot	KCNK3 inh	Kir21 inh	KCNK9 inh	hERG protect	KCNQ1 block	KCNK9 block conf	Kir2-1 spec	HEK293 Tl ctr
Cc1ccc(NS(=O)(=O)c2cc(C(=O)N3CCc4ccccc4C3)ccc2Cl)cc1	i	i	0.51	-12*	-4	i	i	i	26%*
Cc1ccc(C(=O)CN(CCCC(N)=O)C(=O)c2ccncc2)cc1	.	i	.	.	.	.	.	.	.
Cc1ccc(C(=O)Nc2ccccc2)cc1S(=O)(=O)N1CCN(C)CC1	i	i	2	i	-7	i	.	.	.
COCCOC(=O)c1c(C)oc2ccc(O)c(CN3CCC(C)CC3)c12 (tested in a mixture with another compound)	.	i	.	.	.	.	.	.	.
Cc1oc(-c2cccs2)nc1CN1CCC(c2ccccc2)CC1	i	i	-0.1	i	-11	i	i	i	i
CCOC(=O)CN1NC2(CCC(C)CC2)NC1=S (configuration not stated)	i	i	-0.01	i	-8	i	.	.	.
CNC(=O)CSc1nnc(-c2ccccn2)n1Cc1ccco1	i	i	-0.23	i	-8	i	.	.	.
Cn1c(-c2ccc(C=O)s2)nc2c3ccccc3c3ccccc3c21	i	i	-1.6	-10*	-5	7*	33%*	i	72%*
COCCNc1nnc(SCC(=O)NC2CCCCC2)s1	.	i	.	.	.	.	.	.	.
Cn1c(SCc2nc3ccccc3c(=O)[nH]2)nc2ccccc21	i	i	-0.17	i	-8	i	.	.	.
CCCCOn1c(C)c(C(=O)OCC)c2c3nonc3ccc21	i	i	0.55	-8.4*	-11	i	33%*	i	32%*
Cn1nc(-c2ccccc2F)c2cc(C(=O)Nc3ccc4c(c3)OCCO4)sc21	i	i	-0.55	-12*	-13	i	49%*	i	i
COc1ccc(CN2CCCC(C(=O)c3ccc(Cl)cc3)C2)cc1Cn1cccn1 (configuration not stated)	i	i	-2.8	i	-23	i	i	i	i
